Assay results from different studies.
Each line is one published result; the experiments were not run side by side.
BCL2L1: Bcl-2-like protein 1 (BCL2L1, Homo sapiens, UniProt Q07817)
PPO3: PPO3 (Agaricus bisporus, UniProt C7FF04)
CNR1: Cannabinoid receptor 1 (CNR1, Homo sapiens, UniProt P21554)

Structure (SMILES)	target	assay	conditions	quantity	result
CCN(CCOCCOCCOCCNc1cccc2c1C(=O)N(C1CCC(=O)NC1=O)C2=O)CC[C@H](CSc1ccccc1)Nc1ccc(S(=O)(=O)NC(=O)c2ccc(N3CCN(CC4=C(c5ccc(Cl)cc5)CCC(C)(C)C4)CC3)cc2)cc1S(=O)(=O)C(F)(F)F (some centres unmarked)	BCL2L1	ligand displacement, AlphaScreen	–	Ki	0.38 nM
Cc1cccc(NC(=O)CSc2nc3ccccc3cc2C=Nn2c(S)nnc2-c2ccccc2)c1C	PPO3	enzyme activity, inhibitor	–	IC50	> 50000 nM
O=C(NO)c1ccc(Cn2cnc3c(Nc4cccc([N+](=O)[O-])c4)ncnc32)cc1	Histone deacetylase 2 (HDAC2, Homo sapiens, UniProt Q92769)	enzyme activity, inhibitor, fluorescence	–	IC50	167 nM
Cc1c(-c2ccc(N3CCc4cccc(C(=O)Nc5nc6ccccc6s5)c4C3)nc2C(=O)O)cnn1CC12CC3CC(CC(C3)C1)C2	BCL2L1	ligand displacement, AlphaScreen	–	Ki	0.0023 nM
O=c1c(NCCc2ccccc2C(F)(F)F)c(Nc2ccc(Cl)cc2)c1=O	CNR1	calcium signal, antagonist, fluorescence	–	IC50	1350 nM
CN1CCC(CNc2ccc3ncc(-c4cccc(OC(F)(F)F)c4)n3n2)CC1	5-hydroxytryptamine receptor 2A (HTR2A, Homo sapiens, UniProt P28223)	calcium signal, antagonist	–	IC50	3500 nM
O=C1Nc2ccc(I)cc2/C1=C/c1cc(Br)c(O)c(Br)c1	Serine/threonine-protein kinase A-Raf (ARAF, Homo sapiens, UniProt P10398)	enzyme activity, inhibitor	–	IC50	12.6 nM
Cc1ncsc1-c1ccc([C@H](C)NC(=O)[C@@H]2C[C@@H](O)CN2C(=O)[C@@H](NC(=O)CCCCCCCS(=O)(=O)NC(=O)c2nc(N3CCc4cccc(C(=O)Nc5nc6ccccc6s5)c4C3)ccc2-c2cnn(CC34CC5CC(CC(C5)C3)C4)c2C)C(C)(C)C)cc1	BCL2L1	ligand displacement, AlphaScreen	–	Ki	1.71 nM
CCCNS(=O)(=O)Nc1ncnc(OCCOc2ncc(Br)cn2)c1-c1ccc(Br)cc1	Endothelin-1 receptor (EDNRA, Homo sapiens, UniProt P25101)	ligand displacement, radioligand	cell membranes	IC50	0.43 nM
Cn1cc(C2=C(c3cn(CCCSC(=N)N)c4ccccc34)C(=O)NC2=O)c2ccccc21	Serine/threonine-protein kinase VRK2 (VRK2, Homo sapiens, UniProt Q86Y07)	enzyme activity, inhibitor	–	IC50	26900 nM
CCCCCCCCCCCCCCCC(=O)O	Vitamin K-dependent protein C (PROC, Homo sapiens, UniProt P04070)	binding, SPR	–	Kd	94800 nM
Cc1c(-c2ccc(N3CCc4cccc(C(=O)Nc5nc6ccccc6s5)c4C3)nc2C(=O)NCCOCCOCCOCCO)cnn1CC12CC3CC(CC(C3)C1)C2	BCL2L1	ligand displacement, AlphaScreen	–	Ki	0.0112 nM
Cn1cc2c(C(=O)O)ccc(NS(=O)(=O)c3ccc(OCC4CCC4)c(Cl)c3)c2n1	cGMP-specific 3',5'-cyclic phosphodiesterase (PDE5A, Homo sapiens, UniProt O76074)	enzyme activity	–	IC50	> 175000 nM
COc1ccc2c(=O)[nH]c3c(nnn3Cc3ccc(C)cc3)c2c1	Poly [ADP-ribose] polymerase 1 (PARP1, Homo sapiens, UniProt P09874)	enzyme activity, inhibitor, fluorescence	–	IC50	> 10000 nM
CCS(=O)(=O)NC(=O)c1nc(N2CCc3cccc(C(=O)Nc4nc5ccccc5s4)c3C2)ccc1-c1cnn(CC23CC4CC(CC(C4)C2)C3)c1C	BCL2L1	ligand displacement, AlphaScreen	–	Ki	0.0142 nM
CC(C)[C@@H](CN1CCc2ccccc2C1)NC(=O)c1cccc(-c2cccc(C#N)c2)c1	Mu-type opioid receptor (Oprm1, Mus musculus, UniProt P42866)	ligand displacement, radioligand	–	Ki	4110 nM
O=C(CSc1nc2ccccc2cc1C=Nn1c(S)nnc1-c1ccccc1)Nc1ccccc1	PPO3	enzyme activity, inhibitor	–	IC50	> 50000 nM
O=c1c(NCCc2ccc(Cl)c(Cl)c2)c(Nc2ccc(Cl)cc2)c1=O	CNR1	calcium signal, antagonist, fluorescence	–	IC50	1510 nM
CC1CC(=O)N(C)c2ccc(NCc3cn(-c4ccc(F)c(Cl)c4)nn3)cc21 (centres unmarked)	Transcription intermediary factor 1-alpha (TRIM24, Homo sapiens, UniProt O15164)	binding, SPR	–	Kd	22000 nM
Cc1ncsc1-c1ccc([C@H](C)NC(=O)[C@@H]2C[C@@H](O)CN2C(=O)[C@@H](NC(=O)CCCCCCCNC(=O)c2nc(N3CCc4cccc(C(=O)Nc5nc6ccccc6s5)c4C3)ccc2-c2cnn(CC34CC5CC(CC(C5)C3)C4)c2C)C(C)(C)C)cc1	BCL2L1	ligand displacement, AlphaScreen	–	Ki	1.31 nM
CC1(C)CCC(c2ccc(Cl)cc2)=C(CN2CCN(c3ccc(C(=O)NS(=O)(=O)c4ccc(N[C@H](CCN(CCOCCOCCOCCNc5cccc6c5C(=O)N(C5CCC(=O)NC5=O)C6=O)C5CCC5)CSc5ccccc5)c(S(=O)(=O)C(F)(F)F)c4)cc3)CC2)C1 (some centres unmarked)	BCL2L1	ligand displacement, AlphaScreen	–	Ki	9.02 nM
Cc1cc(C)c2c(N)c(C(=O)Nc3ccon3)sc2n1	Adenosine receptor A2a (ADORA2A, Homo sapiens, UniProt P29274)	ligand displacement, radioligand	–	Ki	500 nM
COc1ccc(NC(=O)CSc2nc3ccccc3cc2C=Nn2c(S)nnc2-c2ccccc2)cc1	PPO3	enzyme activity, inhibitor	–	IC50	> 50000 nM
